We go through four compounds from ChEMBL document CHEMBL2010648, “Discovery of novel anti-inflammatory drug-like compounds by aligning in silico and in vivo screening: the nitroindazolinone chemotype” (Eur J Med Chem, 2011).

The species entered for series [1] is Danio rerio. As to the kind of experiment: Antiinflammatory activity in transgenic zebrafish larvae harboring Fli-1 gene assessed as LPS-stimulated leukocyte migration to injury zone of tail transected larvae at 1 uM after 20 to 22 hrs by microscopy. In kind it is functional. Summed up: (§1)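 Transgenic fli-1:EGFP zebrafish were reared in E3 at 28 °C, with PTU added at 20 hpf. Compounds were dissolved in DMSO and diluted in Danieau's, with final DMSO ≤1%. Ten 4-dpf larvae per group were pretreated for 1 h, anaesthetised with tricaine and tail-transected. They were then incubated with compound plus LPS for 20–22 h, fixed in 4% PFA and stained with Leucognost. Leukocyte migration to the tail tip was scored microscopically as relative leukocyte migration. Run in triplicate.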

The test system of series [2] is J774. The experiment in a line: Cytotoxicity against mouse J774 cells at 256 uM after 24 hrs by MTT assay. The series is classed as functional. Summed up:
(§2)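 J774 macrophages in RPMI-1640 with 20% heat-inactivated FCS were seeded at 70,000 cells/well and allowed to attach for 24 h at 37 °C. They were exposed to compounds for 24 h (final DMSO ≤0.2%), then given MTT 0.4 mg/mL for 60 min; formazan was dissolved in DMSO and read at OD595. %Cytotoxicity was calculated against growth controls, corrected for compound-in-medium blanks. Each concentration was tested three times, in duplicate assays.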

The species entered for series [3] is Danio rerio. The experiment in a line: Toxicity in transgenic zebrafish larvae harboring Fli-1 gene assessed as maximum tolerated dosage after 24 hrs. In kind it is organism-based. The settings on record: in vivo. Summed up: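 Fertilized eggs of the fli-1:EGFP line reared in E3 embryo medium at 28 °C, with PTU added at 20 hpf to block pigmentation. Compounds were dissolved in DMSO and diluted in Danieau's 0.3X, final DMSO ≤1%. Larvae at 4 dpf, 5 per well, were exposed for 24 h to 10, 30 and 100 (highest) concentrations and checked by light microscopy at 5 dpf. MTC is the highest concentration giving no death or toxicity signs.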

The species named for series [4] is Danio rerio. As to the kind of experiment: Antiinflammatory activity in transgenic zebrafish larvae harboring Fli-1 gene assessed as LPS-stimulated leukocyte migration to injury zone of tail transected larvae at 3 uM after 20 to 22 hrs by microscopy. In kind it is functional. Summed up: as §1
Series [5] has as its system Mus musculus. The experiment in a line: Antiinflammatory activity against TPA-induced ear edema in Swiss mouse assessed as inhibition of increase in ear weight at 0.5 mg/ear administered topically measured after 4 hrs relative to control. In kind it is functional. Summed up: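 Female Swiss mice (25–30 g, groups of six) received TPA in acetone topically on the right ear, with the left ear as control. Compound in acetone was applied at the same time. After 4 h, 6 mm punches from both ears were weighed. Oedema was taken as the weight difference between ears, and inhibition % was calculated versus the vehicle group. Mean ± SEM, Dunnett's test.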

For series [6], the species on record is Mus musculus. The experiment in a line: Inhibition of MPO activity in TPA-induced Swiss mouse ear tissue homogenates after 3 mins relative to control. In kind it is functional, organism-based. The arrangement: concentration or dose not given beside the values. Summed up:
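Ear tissue was homogenised at 0 °C in 80 mM phosphate buffer with 0.5% HTAB, then centrifuged at 10300g for 20 min at 4 °C. Supernatant, in triplicate, was mixed with phosphate buffer (pH 5.4) and H2O2. The reaction was started with TMB in 8% DMF, run 3 min at 37 °C and stopped with NaOAc/HOAc pH 3.0. A630 was read, and inhibition % was calculated versus the vehicle group.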

Series [7] deals with J774. As to the kind of experiment: Cytotoxicity against mouse J774 cells at 64 uM after 24 hrs by MTT assay. The series is classed as functional. Summed up: as §2
A general note: Formazan colour is commonly taken as a measure of viable cells.

The species named for series [8] is Danio rerio. The experiment in a line: Antiinflammatory activity in transgenic zebrafish larvae harboring Fli-1 gene assessed as LPS-stimulated leukocyte migration to injury zone of tail transected larvae at 10 uM after 20 to 22 hrs by microscopy. In kind it is functional. Summed up: as §1
Series [9] has as its system J774. As to the kind of experiment: Cytotoxicity against mouse J774 cells at 128 uM after 24 hrs by MTT assay. The series is classed as functional. Summed up:
as §2

Series [10] deals with J774. As to the kind of experiment: Cytotoxicity against mouse J774 cells at 10 ug/mL after 24 hrs by MTT assay. The series is classed as functional. Summed up:
as §2

The test system of series [11] is J774. The experiment in a line: Cytotoxicity against mouse J774 cells at 100 ug/mL after 24 hrs by MTT assay. The series is classed as functional. Summed up:
as §2

Series [12] is filed under the species Danio rerio. The experiment in a line: Toxicity to transgenic zebrafish larvae harboring Fli-1 gene at 100 uM after 24 hrs. The conditions noted are these: in vivo.
Series [13] deals with J774. The experiment in a line: Cytotoxicity against mouse J774 cells at 1 ug/mL after 24 hrs by MTT assay. The series is classed as functional. Summed up: as §2
The species entered for series [14] is Danio rerio. The experiment in a line: Antiinflammatory activity in transgenic zebrafish larvae harboring Fli-1 gene assessed as LPS-stimulated leukocyte migration to injury zone of tail transected larvae at 0.3 uM after 20 to 22 hrs by microscopy. The series is classed as functional. Summed up:
as §1

For series [15], the species on record is Danio rerio. As to the kind of experiment: Antiinflammatory activity in transgenic zebrafish larvae harboring Fli-1 gene assessed as LPS-stimulated leukocyte migration to injury zone of tail transected larvae at 30 uM after 20 to 22 hrs by microscopy. The series is classed as functional. Summed up:
as §1

Series [16] is filed under the species Danio rerio. The experiment in a line: Antiinflammatory activity in transgenic zebrafish larvae harboring Fli-1 gene assessed as LPS-stimulated leukocyte migration to injury zone of tail transected larvae at 100 uM after 20 to 22 hrs by microscopy. In kind it is functional. Summed up: as §1

For the compound `CCCCCn1c2ccc([N+](=O)[O-])cc2c(=O)n1Cc1ccccc1`, the Ratio in [1] was 0.68; in [4], 0.67; in series [8], 0.27. Also, the Activity in series [2] was determined as 80.99%; in series [7], 54.14%; in [9], 71.75%. In addition, the MTD in series [3] amounted to 10 µM. Moreover, in [5], the “inhibition (INH)” value is on record as 92%. This compound had an inhibition in [6] of 46%.
For the compound `O=c1c2cc([N+](=O)[O-])ccc2n(Cc2ccccc2)n1Cc1ccccc1`, the results for the Ratio in series [1], in series [4] and in [8] were 0.58, 0.65 and 0.35, respectively. The Activity amounted to 57.87% in [2], 9.77% in series [7] and 64% in [9]. Besides, the MTD in [3] was 10 µM. In series [5], the “inhibition (INH)” value is 80%. In series [6], this compound had an inhibition of 36%.
In the case of `O=C1C2=Cc3ccccc3CCN2c2ccccc21`, the Activity in series [10] is recorded as 9.4%; in series [11], 73.1%; in series [12], “Toxic”; in series [13], 3.4%. The results for the Ratio in series [1], in series [4] and in series [14] were 0.4, 0.24 and 0.64, respectively. Moreover, the MTD in [3] was determined as 3 µM. Further, in [5], the “inhibition (INH)” value was 73%. Further, the inhibition in series [6] was found to be 56%.
As to `COc1ccc2c(c1)c(CC(=O)O)c(C)n2C(=O)c1ccc(Cl)cc1` [INDOMETHACIN], the Ratio in series [1] is 0.54; in series [4] it was 0.5; in series [15] it was 0.38; in series [14], 0.57; in series [16], 0.28; in [8], 0.48. In [3], the MTD is more than 100 µM. For the same compound, in series [5], the “inhibition (INH)” value is on record as 97%. The compound also showed an inhibition in [6] of 61%.

The inhibition is the drop in the measured response relative to a control, in per cent.
